The data set is described as follows: Toxicity liver stage against HepG2, at 10uM. Type of data set: cell-based. Details: test concentration 10 uM, cell line HepG2-A16-CD81EGFP. The following applies: human, HepG2-A16-CD81EGFP cells; read-out: INHIBITION
An outline of the steps: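 Uninfected HepG2-A16-CD81EGFP cells, 3 × 10^3 per well, 1536-well, plated on prespotted compound at 10 μM final, parasite-free screening media added to match infected plates; puromycin 10 μM positive, DMSO 0.5% negative; run in parallel with 48 h PbLuc assay at 37 °C, 5% CO2; viability by CellTiter-Glo luminescence, normalized to controls.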
For `Cc1ccc(OCc2nc(CNCC3CN(C)CCO3)cs2)cc1` (centres undefined), the cytotoxicity at 10 µM was -23.5%.
Regarding `CCc1nnc2n1CCN(C(=O)COCCc1ccccc1)C2`, the cytotoxicity at 10 µM was -8.28%.
With `O=C(NC1CCCN(CCc2ccccc2)C1)c1ccccn1` (centres undefined), the cytotoxicity at 10 µM is -5.42%.
As for `CCN1CCN(c2ccc(C(=O)NCCn3ccnc3)cc2F)CC1`, the cytotoxicity at 10 µM turned out to be 10.8%.
For `CCS(=O)(=O)N1CCc2c(cccc2NCc2ncc[nH]2)C1` the value was -42.9%; for `COc1ccc(CNC(C)c2cn[nH]c2C)cc1` (centres undefined), 6.1%; for `CN1CCC(CN2CCC3(CCCN(Cc4ccoc4)C3)C2=O)CC1` (centres undefined), -12.9%.
`Cc1cc(-c2nc(-c3ccccn3)nn2C2CCN(C)CC2)nc(C)n1`: the cytotoxicity at 10 µM was -3.14%.
In the case of `CCCNC(=O)c1ccc(NC(=O)c2cccc(OCC)c2)cc1`, the cytotoxicity at 10 µM was -10.5%.
Take `CS(=O)(=O)c1ccccc1N[C@@H]1c2ccccc2C[C@@H]1O`: the cytotoxicity at 10 µM was -40.5%.
For `CCc1ccc(C(=O)NCCCC2(C3OCCO3)CCOCC2)cc1`, the cytotoxicity at 10 µM was 15.6%.
For `O=C(NCc1nnc2n1CCC2)c1cn(-c2cccc(Br)c2)nn1`, the cytotoxicity at 10 µM is -4.3%.
In the case of `Cc1cc(C)c2c(N(C)CC3CCN(CC(C)C)C3)ncnc2n1` (centres undefined), the cytotoxicity at 10 µM came to 1.61%.
With `CC(=O)N1CCc2[nH]cnc2C12CCN(C(=O)CCn1cccn1)CC2`, the cytotoxicity at 10 µM came to 5.71%.
For `COc1ccccc1C1CC(=O)Nc2c1c(=O)[nH]n2C1CCCC1` (centres undefined), the cytotoxicity at 10 µM was -3.85%.
Regarding `CC(C)(CNC(=O)Nc1nccs1)N1CCOCC1`, the cytotoxicity at 10 µM was -9.47%.
In the case of `O=C(CC1CN(Cc2ccccc2)CCO1)NCCN1CCOCC1` (centres undefined), the cytotoxicity at 10 µM stood at 6.67%.
As to `c1cncc(OC[C@@H]2CC[C@H]3[C@H](CCN3Cc3cccs3)O2)c1`, the cytotoxicity at 10 µM came to 6.23%.
As to `CN(C)CCNc1ncccc1CNC(=O)Nc1cc(F)cc(F)c1`, the cytotoxicity at 10 µM was 2.62%.
`O=C(Cc1ccc2c(c1)OCC2)Nc1nc[nH]n1`: the cytotoxicity at 10 µM was -2.94%.
Turning to `CCn1nc2c(cc1=O)CN(CC(=O)Nc1cc(C(C)C)no1)CC2`, the cytotoxicity at 10 µM was -5.46%.
Under `COc1cc(C)nc(N2CCN(C(=O)CNC(C)(C)C)CC2)n1` stands -7.67%.
In the case of `c1ccc(Cc2noc(CN3CCCC3C3CCCCC3)n2)cc1` (centres undefined), the cytotoxicity at 10 µM was 11.9%.
Take `Cc1noc([C@H]2C[C@H]3CN(C(=O)C4CCOCC4)CC[C@@H]3O2)n1`: the cytotoxicity at 10 µM was -72.6%.
For the compound `CC(C)N1CCO[C@H]2CN(C(=O)c3ccc(N(C)C)cc3)C[C@H]21`, the cytotoxicity at 10 µM was found to be 3.19%.
`CC(=O)N[C@@H]1CN(Cc2oc3ccccc3c2C)C[C@H]1c1ccc(C)o1`: the cytotoxicity at 10 µM was -12.3%.
With `COc1c(CNCc2ccc(N3CCCC3)nc2)c(C(C)C)nn1C`, the cytotoxicity at 10 µM was -11.5%.
Turning to `Cc1cc(C)n(CC2CCCCN2CC(=O)Nc2ccncc2)n1` (centres undefined), the cytotoxicity at 10 µM was found to be 8.69%.
For `Cc1nnc2n1CCN(CC(=O)NC(C)c1ccc3ccccc3c1)C2` (centres undefined) the value was -7.91%.
Consider `CCN(Cc1ccncc1)C(=O)CCn1c(C)cc2ccccc21`, for which the cytotoxicity at 10 µM is -3.38%.
On to `Cc1ccc(CN2CCC3(CC2)COCCN3S(C)(=O)=O)o1`, for which the cytotoxicity at 10 µM came out at 8.86%.
In the case of `O=C(c1ccsc1)N1CCc2onc(CN3CCOCC3)c2C1`, the cytotoxicity at 10 µM worked out at 5.07%.
Regarding `Cc1cc(C)n(CC2CCCN2C(=O)c2cccn3ccnc23)n1` (centres undefined), the cytotoxicity at 10 µM is -7.45%.
For `Cc1cc(C)nc(N2CC[C@H](Oc3ccccc3F)[C@@H](O)CC2)n1` the value was 3.72%; for `N#Cc1ccc(C(=O)N2C[C@@H](CN3CCCC3)C[C@H](CO)C2)cc1`, -2.86%; for `COc1cccc(NC(=O)NC(C)(C)c2noc(C)n2)c1`, 7.35%.
For `CCN1C(=O)CCCC12CCCN(C(=O)c1occc1C)C2` (centres undefined), the cytotoxicity at 10 µM came to 2.88%.
Turning to `Cc1c(Cl)cccc1NC(=O)N1CCN(Cc2ccccn2)CC1`, the cytotoxicity at 10 µM was -5.55%.
In the case of `Cc1ccc(N2CCC3(CCCN(C(=O)c4cccnc4)C3)C2)nn1` (centres undefined), the cytotoxicity at 10 µM came out at 2.21%.
As for `CS(=O)(=O)NCC1CCCN(C(=O)CCCc2ccccc2)C1` (centres undefined), the cytotoxicity at 10 µM is -2.78%.
With `O=C(c1ccc(=O)[nH]n1)N(CCO)Cc1cc(Br)ccc1F`, the cytotoxicity at 10 µM was 7.56%.
With `O=C(NCCn1nc2ccccn2c1=O)c1sccc1-c1ccccc1`, the cytotoxicity at 10 µM was -12.7%.
Turning to `COCCN1C(=O)CC[C@@H]2[C@H]1CCN2Cc1ccc(C)s1`, the cytotoxicity at 10 µM was -70.4%.
With `CN1CCC(NC(=O)Nc2ccc(Cl)c(F)c2)C1=O` (centres undefined), the cytotoxicity at 10 µM was -136%.
In the case of `CNS(=O)(=O)CC1CCCN1c1ccccn1` (centres undefined), the cytotoxicity at 10 µM turned out to be 2.83%.
As to `FC(F)(F)Oc1ccc(CN2CCCC(n3cncn3)C2)cc1` (centres undefined), the cytotoxicity at 10 µM is -14.4%.
For the compound `Cc1nc(C)n(CC2CCCN(CC(=O)Nc3ccncc3)C2)n1` (centres undefined), the cytotoxicity at 10 µM was -5.75%.
Under `COc1cc2c(cc1OC)CN(C(=O)Cn1nc(C)cc1C)CC2` stands 1.29%.
`COCCN1CCN(S(C)(=O)=O)Cc2cccnc21`: the cytotoxicity at 10 µM amounted to 5.7%.
Regarding `CC(Oc1ccc(F)cc1F)C(=O)N1CCC2(CC1)CC(=O)N(C)C2` (centres undefined), the cytotoxicity at 10 µM stood at 1.63%.
On to `COCCNC(=O)c1ccc2ccc(N3CCN(CC4CC4)CC3)n2c1`, for which the cytotoxicity at 10 µM is 6.59%.
Under `CCN(C(=O)NCc1ccc(C)cc1OC)C(C)c1cccnc1` (centres undefined) stands 6.32%; under `Cc1noc(C)c1CN1CCOC2(CCCN(c3nccs3)C2)C1` (centres undefined), 2.39%.
For `CC(=O)N[C@@H]1CN(Cc2ccc(F)cc2F)C[C@H]1c1ccc(C)o1`, the cytotoxicity at 10 µM is 6.39%.
Regarding `CCC1=N[C@@]2(CC[C@@H]3CN(C(=O)NCC4CCCCC4)C[C@@H]32)C(=O)N1`, the cytotoxicity at 10 µM is -70.2%.
For `CC(C)c1nn(C)c(N(C)C)c1CNCCC(=O)N(C)C` the value was -6.02%; for `CC(C)c1nc(C2CCCN(C(=O)c3ccc4c(c3)OCO4)C2)no1` (centres undefined), -14.1%; for `c1ncn(CC2CCCCN2Cc2csc(-c3ccsc3)n2)n1` (centres undefined), -2.48%.
`Cc1ccc2nc(-c3cnc(N)nc3)c(C)c(C(=O)N(C)C)c2c1`: the cytotoxicity at 10 µM is -13.8%.
On to `COCCN(Cc1ccccc1)Cc1nc(-c2ccsc2)no1`, for which the cytotoxicity at 10 µM is 5.6%.
As for `O=C(COCC(=O)N(c1ccccc1)c1ccccc1)N1CCCC1`, the cytotoxicity at 10 µM turned out to be 10.9%.
Under `CN(C)C(=O)N1CC[C@H]2[C@H]1CCN2c1nncs1` stands -1.19%; under `COCCN1CCN(CCS(C)(=O)=O)CC1C` (centres undefined), -1.22%; under `COc1ccnc(N2CCc3ccc(OC(F)F)cc3C2)n1`, -4.32%.
For the compound `CC(=O)NCC(=O)N1CCn2cc(CN3CCCCC3)nc2C1`, the cytotoxicity at 10 µM was -3.34%.
As for `CC(C)(C)n1cc(C#N)cc1NC(=O)CCNC(=O)c1ccco1`, the cytotoxicity at 10 µM worked out at 1.95%.
As to `CC(C)N1CC(C(=O)N2CCN(CCn3cccc3)CC2)CC1=O` (centres undefined), the cytotoxicity at 10 µM was -4.97%.
On to `COc1cc(C)sc1C(=O)N1CCCC(n2nc(C)nc2C)C1` (centres undefined), for which the cytotoxicity at 10 µM was -13.6%.
For `COCCN(Cc1ccc(OC)nc1)Cc1cccs1`, the cytotoxicity at 10 µM was -7.28%.
In the case of `O=c1[nH]c2cn(-c3cccc(Cl)c3)c(=O)n2n1Cc1cccc(F)c1`, the cytotoxicity at 10 µM amounted to 11%.
With `CC(CO)NC(=O)c1ccc(NCc2cc(C#N)ccc2F)cc1` (centres undefined), the cytotoxicity at 10 µM was 1.98%.
Take `CCc1nccn1C1CCCN(C(=O)c2ccc3nncn3c2)C1` (centres undefined): the cytotoxicity at 10 µM is -12.7%.
On to `NC(=O)CN1CC[C@@]2(O)CCCC[C@H]2[C@@H]1c1ccc2c(c1)OCO2`, for which the cytotoxicity at 10 µM was determined as 3.26%.
Regarding `CC(=O)c1cc(CN2CCCC2c2nc3ccc(C)cc3[nH]2)cs1` (centres undefined), the cytotoxicity at 10 µM worked out at 3.01%.
As to `O=C(c1cccs1)N1C[C@H]2CC[C@@]3(N=C(c4ccccc4)NC3=O)[C@H]2C1`, the cytotoxicity at 10 µM is -9.84%.
In the case of `CC(C)c1nc2c(n1C)CCN(CCCOc1ccc(C#N)cc1)C2`, the cytotoxicity at 10 µM is -12.8%.
In the case of `Cn1c(NCC(O)c2ccc(F)c(F)c2)c(C#N)c(=O)n(C)c1=O` (centres undefined), the cytotoxicity at 10 µM is -19.9%.
On to `CCC(C(=O)NC(C)(C)C)n1ccc2ncccc2c1=O` (centres undefined), for which the cytotoxicity at 10 µM came to 3.69%.
As for `c1ccc(Oc2cccc(OC34CCCN(CC3)C4)c2)cc1` (centres undefined), the cytotoxicity at 10 µM is 0.681%.
In the case of `O=c1c2cnc(N3CCCC3)nc2ccn1-c1cccc(C(F)(F)F)c1`, the cytotoxicity at 10 µM came to 16.9%.
Consider `CC(C)OC[C@H]1CCC[C@]12CN(S(=O)(=O)C1CC1)CCO2`, for which the cytotoxicity at 10 µM was -2.51%.
As to `CN(Cc1cccnc1)[C@@H]1CN(CC2CC2)[C@@H]2CCCO[C@H]12`, the cytotoxicity at 10 µM was -1.48%.
As to `CC(=O)N1CCCN(C(=O)C(C)n2cncn2)CC1` (centres undefined), the cytotoxicity at 10 µM is -0.227%.
Under `CCn1cnnc1CNC(=O)N(C)Cc1c(F)cccc1Cl` stands -5.56%.
For the compound `Cc1nnc(CNC(=O)[C@@H]2C[C@H](NC(=O)C(C)(C)C)CN2C)[nH]1`, the cytotoxicity at 10 µM worked out at 1.76%.
Consider `COc1ccc(S(=O)(=O)C(C)C(=O)NCCOc2cccc(C)c2)cc1` (centres undefined), for which the cytotoxicity at 10 µM is -2.24%.
Consider `CN(C)S(=O)(=O)NCc1nn(CCN2CCCC2)c(=O)c2ccccc12`, for which the cytotoxicity at 10 µM is -6.88%.
As for `CN(C)C(=O)N1CCN(Cc2cnn(C)c2)CC2(CNC(=O)C2)C1` (centres undefined), the cytotoxicity at 10 µM was determined as 1.21%.
In the case of `Cc1ccnc(OCC(=O)N2CCC(C(N)=O)CC2)n1`, the cytotoxicity at 10 µM is -17.7%.
With `CC(C(=O)N1CCCCCC1)N1CCN(c2nccs2)CC1` (centres undefined), the cytotoxicity at 10 µM was 11.7%.
Under `CN(Cc1cccnc1)[C@@H]1CN(Cc2ccccn2)[C@@H]2CCCO[C@H]12` stands -0.0545%; under `O=C(c1ccco1)N1CCCC(c2cc(C(F)(F)F)n3ncnc3n2)C1` (centres undefined), -3.55%.
In the case of `CN1CCCC1CNC(=O)CCCOc1ccc(Cl)cc1` (centres undefined), the cytotoxicity at 10 µM is -9.33%.
Take `CCc1nc(C)c([C@H]2CN(C)C[C@@H]2C(=O)Nc2ccccc2F)[nH]1`: the cytotoxicity at 10 µM was determined as 2.16%.

(Values after ChEMBL document CHEMBL4513216, “Probing the Open Global Health Chemical Diversity Library for Multistage-Active Starting Points for Next-Generation Antimalarials” (ACS Infect Dis, 2020).)
